This note sets out measurements from ChEMBL document CHEMBL1122853, “New bicyclic antidepressant agent. Synthesis and activity of napactadine and related compounds” (J Med Chem, 1985).

The source made the active and inactive calls. No cut-off for these calls is given here.

Series [1] concerns Mus musculus. Nature of the series: (§1) Effective dose required to potentiate yohimbine hydrochloride induced lethality in mice, administered intraperitoneally. Type of series: organism-based. The settings on record: in vivo, ip. In short, it runs like this: (§2)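 Male Swiss-Webster or Swiss ND/4 mice, 20-24 g, randomized into groups of 10 and housed five per cage. Test drug in saline given ip, with a saline control group. Yohimbine hydrochloride 20 mg/kg sc was given 30 min later, and mice were then reaggregated.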

Series [2] relates to Mus musculus. Nature of the series: (§3) Effective dose required to prevent reserpine ptosis in mice, administered intraperitoneally. The format is functional. The note with it: ip. The procedure, abridged:
(§4)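 Male Swiss-Webster or Harlan ICR mice, five per dose. Drug in saline given po or ip per line. Reserpine 2.5 mg/kg ip 30 min later. Complete absence of ptosis at 45 min after reserpine scored as positive. ED50 by Litchfield-Wilcoxon or Horn method, with 95% confidence intervals.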

The subject of series [3] is Mus musculus. Put plainly: Effective dose required to prevent reserpine ptosis in mice administered po. Type of series: functional. The procedure, abridged: as §4
Series [4] has as its system Mus musculus. Put plainly: Electrical shock aggression was evaluated in mice, administered intraperitoneally. Type of series: functional. The settings on record: ip. In short, it runs like this: (§5)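 Pairs of mice placed under an inverted 1000 cm3 beaker and shocked through the floor grid (3 mA, 3 Hz) for 2 min. Drug given ip 30 min before testing; scored all-or-none against a saline group. Fighting counted as inhibited when mean attacks fell 1.5 SD below the vehicle mean.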

The nature of series [5]: Lethal dose in mouse i.p. Type of series: toxicity, organism-based. The settings on record: in vivo, ip. The procedure, abridged: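 Male Swiss-Webster albino mice, 20-24 g, in groups of five. Each group received one dose ip in saline (prepared 30 min before injection) at 10 mL/kg. Mice were held singly for about 5 h, then housed together with food and water. Deaths were counted at 1 and 24 h. LD50 by Litchfield-Wilcoxon.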

The nature of series [6]: Lethal dose in mouse p.o. Type of series: toxicity, organism-based. The note with it: in vivo, po.
Series [7] can be described thus: Therapeutic index administered intraperitoneally in mouse. Type of series: organism-based. The settings on record: in vivo, ip, read-out: Therapeutic index. In short, it runs like this: (§6)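 Index from mouse LD50 over reserpine-ptosis ED50 by the same route. […] Deaths recorded at 1 and 24 h; Litchfield-Wilcoxon calculation.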
Series [8] can be described thus: Therapeutic index administered perorally in mouse. The format is organism-based. The settings on record: in vivo, po, read-out: Therapeutic index. The procedure, abridged:
as §6

Series [9] deals with Mus musculus. Nature of the series: Effective dose required to prevent reserpine ptosis in mice, administered (po)orally. The format is functional. In short, it runs like this: as §4
Series [10] relates to Mus musculus. The description is as §3. Type of series: functional. The settings on record: ip. In short, it runs like this: as §4
This is another data set of the same source.

Series [11] deals with Mus musculus. Nature of the series: Compound (administered intraperitoneally) was tested for yohimbine lethality potentiation. Type of series: functional. The note with it: ip. The procedure, abridged:
as §2

For series [12], the system named is Mus musculus. Put plainly: Electrical shock aggression was evaluated in mice, administered intraperitoneally; NA means no aggression blockade at 46.4 mg/kg. Type of series: functional, organism-based. Also on record: dose 46.4 mg/kg. The procedure, abridged:
as §5

The nature of series [13]: Therapeutic index after administered intraperitoneally in mouse. The format is organism-based. The note with it: in vivo, ip, read-out: Therapeutic index. The procedure, abridged:
as §6

For series [14], the system named is Mus musculus. The series is described as §1. Type of series: functional. The note with it: ip. The procedure, abridged: as §2

The ED50 is the dose that gives a 50% effect, or the effect in half of the subjects. Broadly, the LD50 is the dose at which mortality reaches 50%.

Consider `C/N=C(/Cc1ccc(Cl)cc1)NC.Cl`, for which the ED50 with Mus musculus [1] amounted to 15 mg/kg; in the series on Mus musculus [2] it was 2.3 mg/kg; with Mus musculus [3], 3.4 mg/kg; in the series with Mus musculus [4] it was 43 mg/kg. Besides, the results for the 50% lethal dose (LD50) in [5] and in series [6] were 69.4 mg/kg and 430 mg/kg, respectively. Moreover, the selectivity ratio in [7] turned out to be 30; in series [8], 127.
In the case of `C/N=C(\NC)c1ccc(Cl)c(Cl)c1.Cl`, the ED50 with Mus musculus [9] came out at 10.8 mg/kg; in the series on Mus musculus [2], 9.3 mg/kg; with Mus musculus [10] it was 9.3 mg/kg; in the series on Mus musculus [11], 2.4 mg/kg; in the series on Mus musculus [14], 2.4 mg/kg. Further, the ED50 entry in the series on Mus musculus [12] was “inactive”. The LD50 in series [5] came out at 60 mg/kg; in series [6], 215 mg/kg. The selectivity ratio was 20 in series [8] and 6 in series [13].
